Measurements taken from ChEMBL document CHEMBL1143406 (Antimicrob Agents Chemother, 2007).

Tests used:
[1] = Half life in HIV-negative human at 300 mg, po administered every 12 hrs; type: ADME, organism-based; conditions: in vivo
Procedure, shortened: (§1)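 Healthy HIV-negative volunteers, open-label sequential periods at steady state. […] Plasma (EDTA) drawn predose and 1–12 h (plus 24 h) on last day of period. Atazanavir measured by HPLC-UV 212 nm, linear 25–20,000 ng/ml. Noncompartmental analysis; AUC24 taken as doubled AUC12.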

[2] = Apparent oral clearance in HIV-negative human serum at 300 mg, po administered every 12 hrs coadministered with […] every 24 hrs; type: ADME, organism-based
Homo sapiens [3] = test: Toxicity in HIV-negative human assessed as bilirubin level at 300 mg, po administered every 12 hrs; type: organism-based; conditions: in vivo
Procedure, shortened: (§2)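 Serum bilirubin measured at commercial laboratories as a safety test during steady-state dosing periods in healthy HIV-negative volunteers.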

[4] = AUC (24 hrs) in HIV-negative human at 400 mg, po administered every 12 hrs coadministered with 600 mg of rifampin every 24 hrs; type: ADME, organism-based; set-up: dose 400 mg, time < 24 hr, route oral; conditions: plasma; procedure, shortened: as §1
Homo sapiens [5] = test: Toxicity in HIV-negative human assessed as hemoglobin level at 300 mg, po administered every 12 hrs administered every 12 hrs coadministered with 600 mg of rifampin every 24 hrs; type: organism-based; conditions: in vivo
[6] = Cmax in HIV-negative human at 300 mg, po administered every 12 hrs coadministered with 600 mg of rifampin every 24 hrs; type: ADME, organism-based; set-up: dose 300 mg, route oral; conditions: in vivo; procedure, shortened: as §1
Homo sapiens [7] = test: Toxicity in HIV-negative human assessed as bilirubin level at 300 mg, po administered every 12 hrs administered every 12 hrs coadministered with 600 mg of rifampin every 24 hrs; type: organism-based; conditions: in vivo; procedure, shortened: as §2
Homo sapiens [8] = test: Toxicity in gilbert's genotype lacking human assessed as bilirubin level at 300 mg, po administered every 12 hrs; type: organism-based; conditions: in vivo
[9] = Apparent oral clearance in HIV-negative human serum at 300 mg, po administered every 12 hrs; type: ADME, organism-based; procedure, shortened: as §1
Homo sapiens [10] = test: Toxicity in HIV-negative human assessed as hemoglobin level at 300 mg, po administered every 12 hrs; type: organism-based; conditions: in vivo
Homo sapiens [11] = test: Toxicity in HIV-negative human assessed as creatinine levels at 300 mg, po administered every 12 hrs; type: organism-based; conditions: in vivo
[12] = Cmax in HIV-negative human at 400 mg, po administered every 12 hrs coadministered with 600 mg of rifampin every 24 hrs; type: ADME, organism-based; set-up: dose 400 mg, route oral; conditions: in vivo; procedure, shortened: as §1
[13] = Half life in HIV-negative human at 300 mg, po administered every 12 hrs coadministered with 600 mg of rifampin every 24 hrs; type: ADME, organism-based; conditions: in vivo; procedure, shortened: as §1
[14] = Tmax in HIV-negative human at 300 mg, po administered every 12 hrs; type: ADME, organism-based; conditions: in vivo; procedure, shortened: as §1
Homo sapiens [15] = test: Terminal apparent distribution volume in HIV-negative human serum at 300 mg, po administered every 12 hrs coadministered with 600 mg of rifampin every 24 hrs; type: ADME, organism-based; conditions: in vivo; procedure, shortened: as §1
[16] = Cmax in HIV-negative human at 300 mg coadministered with 100 mg of ritonavir every 24 hrs; type: ADME, organism-based; set-up: dose 300 mg; conditions: in vivo
[17] = Drug level in HIV-negative human serum at 300 mg, po administered every 12 hrs coadministered with 600 mg of rifampin every 24 hrs measured at 12 hrs; type: ADME, organism-based
Procedure, shortened: (§3)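 Steady-state atazanavir level 12 h after morning dose, sampled before the evening dose and read directly from observed data. […] Plasma measured by HPLC-UV at 212 nm after tert-butyl methyl ether extraction. Linear range 25–20,000 ng/ml.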

[18] = Half life in HIV-negative human at 400 mg, po administered every 12 hrs coadministered with 600 mg of rifampin every 24 hrs; type: ADME, organism-based; conditions: in vivo; procedure, shortened: as §1
[19] = AUC (24 hrs) in HIV-negative human at 300 mg, po administered every 12 hrs coadministered with 600 mg of rifampin every 24 hrs; type: ADME, organism-based; set-up: dose 300 mg, time < 24 hr, route oral; conditions: plasma; procedure, shortened: as §1
[20] = AUC (12 hrs) in HIV-negative human at 400 mg, po administered every 12 hrs coadministered with 600 mg of rifampin every 24 hrs; type: ADME, organism-based; set-up: dose 400 mg, time < 12 hr, route oral; conditions: plasma; procedure, shortened: as §1
[21] = Drug level in HIV-negative human serum at 400 mg, po administered every 12 hrs coadministered with 600 mg of rifampin every 24 hrs measured at 12 hrs; type: ADME, organism-based; procedure, shortened: as §3
[22] = Drug level in HIV-negative human serum at 300 mg, po administered every 12 hrs measured at 12 hrs; type: ADME, organism-based; procedure, shortened: as §3
Homo sapiens [23] = test: Toxicity in HIV-negative human assessed as creatinine levels at 300 mg, po administered every 12 hrs administered every 12 hrs coadministered with 600 mg of rifampin every 24 hrs; type: organism-based; conditions: in vivo
Homo sapiens [24] = test: Toxicity in HIV-negative human assessed as alanine aminotransferase levels at 400 mg, po administered every 12 hrs coadministered with 600 mg of rifampin every 24 hrs; conditions: in vivo
Homo sapiens [25] = test: Toxicity in HIV-negative human assessed as bilirubin level at 400 mg, po administered every 12 hrs coadministered with 600 mg of rifampin every 24 hrs; conditions: in vivo
Homo sapiens [26] = test: Toxicity in human with six gilbert's genotype heterozygotes assessed as bilirubin level at 300 mg, po administered every 12 hrs; type: organism-based; conditions: in vivo
Homo sapiens [27] = test: Toxicity in HIV-negative human assessed as alanine aminotransferase levels at 300 mg, po administered every 12 hrs; type: organism-based; conditions: in vivo
[28] = AUC (12 hrs) in HIV-negative human at 300 mg, po administered every 12 hrs; type: ADME, organism-based; set-up: time < 12 hr, dose 300 mg, route oral; conditions: plasma; procedure, shortened: as §1
[29] = AUC (24 hrs) in HIV-negative human at 300 mg coadministered with 100 mg of ritonavir every 24 hrs; type: ADME, organism-based; set-up: dose 300 mg, time < 24 hr; conditions: plasma
Homo sapiens [30] = test: Toxicity in HIV-negative human assessed as hemoglobin level at 400 mg, po administered every 12 hrs coadministered with 600 mg of rifampin every 24 hrs; conditions: in vivo
[31] = AUC (12 hrs) in HIV-negative human at 300 mg, po administered every 12 hrs coadministered with 600 mg of rifampin every 24 hrs; type: ADME, organism-based; set-up: dose 300 mg, time < 12 hr, route oral; conditions: plasma; procedure, shortened: as §1
[32] = Cmax in HIV-negative human at 400 mg administered every 24 hrs; type: ADME, organism-based; set-up: dose 400 mg; conditions: in vivo
[33] = Cmax in HIV-negative human at 300 mg, po administered every 12 hrs; type: ADME, organism-based; set-up: dose 300 mg, route oral; conditions: in vivo; procedure, shortened: as §1
[34] = AUC (24hrs) in HIV-negative human at 400 mg administered every 24 hrs; type: ADME, organism-based; conditions: plasma
Homo sapiens [35] = test: Toxicity in HIV-negative human assessed as alanine aminotransferase levels at 300 mg, po administered every 12 hrs administered every 12 hrs coadministered with 600 mg of rifampin every 24 hrs; type: organism-based; conditions: in vivo
Homo sapiens [36] = test: Terminal apparent distribution volume in HIV-negative human serum at 400 mg, po administered every 12 hrs coadministered with 600 mg of rifampin every 24 hrs; type: ADME, organism-based; conditions: in vivo; procedure, shortened: as §1
[37] = AUC (24 hrs) in HIV-negative human at 300 mg, po administered every 12 hrs; type: ADME, organism-based; set-up: dose 300 mg, time < 24 hr, route oral; conditions: plasma; procedure, shortened: as §1
Homo sapiens [38] = test: Toxicity in human with two gilbert's genotype homozygotes assessed as bilirubin level at 300 mg, po administered every 12 hrs; type: organism-based; conditions: in vivo
[39] = Apparent oral clearance in HIV-negative human serum at 300 mg, po administered every 12 hrs coadministered with 600 mg of rifampin every 24 hrs; type: ADME, organism-based; procedure, shortened: as §1
[40] = Tmax in HIV-negative human at 300 mg, po administered every 12 hrs coadministered with 600 mg of rifampin every 24 hrs; type: ADME, organism-based; conditions: in vivo; procedure, shortened: as §1
Homo sapiens [41] = organism: Homo sapiens; test: Toxicity in HIV-negative human assessed as grade 3 fatigue; type: organism-based; conditions: in vivo
Homo sapiens [42] = test: Terminal apparent distribution volume in HIV-negative human serum at 300 mg, po administered every 12 hrs; type: ADME, organism-based; conditions: in vivo; procedure, shortened: as §1
Homo sapiens [43] = test: Toxicity in HIV-negative human assessed as creatinine levels at 400 mg, po administered every 12 hrs coadministered with 600 mg of rifampin every 24 hrs; conditions: in vivo
[44] = Tmax in HIV-negative human at 400 mg, po administered every 12 hrs coadministered with 600 mg of rifampin every 24 hrs; type: ADME, organism-based; conditions: in vivo; procedure, shortened: as §1

COC(=O)N[C@H](C(=O)N[C@@H](Cc1ccccc1)[C@@H](O)CN(Cc1ccc(-c2ccccn2)cc1)NC(=O)[C@@H](NC(=O)OC)C(C)(C)C)C(C)(C)C [ATAZANAVIR]
half-life [1]: 5.1 h
CL/F [2]: 808 mL/min
Activity (Homo sapiens [3]): Toxic
AUC at 24 h [4]: 19600 ng·h/mL
Activity (Homo sapiens [5]): Non-toxic
Cmax [6]: 1430 ng/mL
Activity (Homo sapiens [7]): Non-toxic
Activity (Homo sapiens [8]): 2.6 mg/dL
CL/F [9]: 202 mL/min
Activity (Homo sapiens [10]): Non-toxic
Activity (Homo sapiens [11]): Non-toxic
Cmax [12]: 2360 ng/mL
half-life [13]: 2.2 h
Tmax [14]: 3.2 h
Vbeta (Homo sapiens [15]): 252 L
Cmax [16]: 6130 ng/mL
concentration at 12 h [17]: 44 ng/mL
half-life [18]: 2.4 h
AUC at 24 h [19]: 10300 ng·h/mL
AUC at 12 h [20]: 9800 ng·h/mL
concentration at 12 h [21]: 113 ng/mL
concentration at 12 h [22]: 811 ng/mL
Activity (Homo sapiens [23]): Non-toxic
Activity (Homo sapiens [24]): Non-toxic
Activity (Homo sapiens [25]): Non-toxic
Activity (Homo sapiens [26]): 4.1 mg/dL
Activity (Homo sapiens [27]): Non-toxic
AUC at 12 h [28]: 23800 ng·h/mL
AUC at 24 h [29]: 61400 ng·h/mL
Activity (Homo sapiens [30]): Non-toxic
AUC at 12 h [31]: 5100 ng·h/mL
Cmax [32]: 5200 ng/mL
Cmax [33]: 3910 ng/mL
AUC at 24 h [34]: 29300 ng·h/mL
Activity (Homo sapiens [35]): Non-toxic
Vbeta (Homo sapiens [36]): 171 L
AUC at 24 h [37]: 47600 ng·h/mL
Activity (Homo sapiens [38]): 5 mg/dL
CL/F [39]: 1390 mL/min
Tmax [40]: 2.7 h
Activity (Homo sapiens [41]): 7%
Vbeta (Homo sapiens [42]): 78 L
Activity (Homo sapiens [43]): Non-toxic
Tmax [44]: 2.9 h
